Among the data in ChEMBL document CHEMBL1133306, “Discovery of a new class of p38 kinase inhibitors” (Bioorg Med Chem Lett, 2000) are IC50 and inhibition values, retold here.

The target in assay [1] is T1, Mitogen-activated protein kinase 14 (Homo sapiens, UniProt Q16539). Put plainly: Inhibitory activity against Mitogen-activated protein kinase p38 alpha 2 expressed in Escherichia coli.
In assay [2] the target is T1, Mitogen-activated protein kinase 14. Put plainly: Inhibitory activity against Mitogen-activated protein kinase p38 alpha 2 (expressed Escherichia coli) at concentration of 500 nM. The method in brief: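 Activated p38 α2 (0.05 µg/well) phosphorylating myelin basic protein (10 µg/well) in 25 mM HEPES pH 7.4, 20 mM MgCl₂, 150 mM NaCl. Compounds were added from 10% DMSO in water. Reactions were started with 10 µM ATP plus 0.2 µCi [γ-33P]ATP per well, run 35 min at 32 °C, and stopped with HCl. Filter-bound ³³P was counted by scintillation.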

The subject of assay [3] is SW1353. Put plainly: Compound was evaluated for its ability to inhibit IL-6 production in SW1353 cells treated with cytokines IL-1 and TNF. Conditions: Homo sapiens. It counts as functional, cell-based.

T1 sequence (Q16539 whole entry): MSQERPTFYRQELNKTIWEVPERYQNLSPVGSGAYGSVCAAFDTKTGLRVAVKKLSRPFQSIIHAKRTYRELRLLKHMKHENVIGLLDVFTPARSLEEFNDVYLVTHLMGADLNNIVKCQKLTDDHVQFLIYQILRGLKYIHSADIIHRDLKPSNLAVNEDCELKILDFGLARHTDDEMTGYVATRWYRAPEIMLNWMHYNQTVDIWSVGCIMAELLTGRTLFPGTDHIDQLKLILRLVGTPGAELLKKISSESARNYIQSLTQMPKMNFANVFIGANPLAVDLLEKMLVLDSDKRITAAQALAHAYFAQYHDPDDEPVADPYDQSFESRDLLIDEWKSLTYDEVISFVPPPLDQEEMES

In turn, `CC(C)c1cc(NC(=O)Nc2cccc(Cl)c2Cl)on1` yielded an IC50 in assay [1] of 0.29 µM. The inhibition in assay [2] stood at 62%. For `CC(C)(C)c1nnc(NC(=O)Nc2cccc(Cl)c2Cl)s1`, in assay [2], the inhibition was 1%.

`CC(C)(C)c1cc(NC(=O)Nc2ccccc2)no1` had an inhibition in assay [2] of 33%. For the compound `CCCCc1cc(NC(=O)Nc2cccc(Cl)c2Cl)on1`, in assay [1], inhibition was half-maximal at 1.1 µM (IC50). Also, the inhibition in assay [2] turned out to be 33%. Take `CC(C)(C)c1cc(NC(=O)Nc2cccc(Cl)c2Cl)on1`: in assay [1], the midpoint of inhibition, the IC50, lay at 0.036 µM. In assay [2], the inhibition was 93%. `CC(C)(C)c1cc(NC(=O)Nc2ccc(Cl)cc2C(F)(F)F)no1`: the inhibition in assay [2] stood at 9%. The same measure, in the same setting: next, `CC(=O)Nc1ccc(NC(=O)Nc2cc(C(C)(C)C)on2)cc1`: 14%; `O=C(Nc1cc(C23CC4CC(CC(C4)C2)C3)no1)Nc1cccc(Cl)c1Cl`: 9%. Consider `CC(C)(C)c1cc(NC(=O)Nc2ccc(Cl)cc2)on1`, for which the half-maximal inhibitory concentration (IC50) in assay [1] worked out at 0.26 µM. The same compound gave an inhibition in assay [2] of 68%.

For `CC(C)(C)c1ccc(NC(=O)Nc2cccc(Cl)c2Cl)s1`, the IC50 in assay [1] was determined as 0.12 µM. This compound also showed an inhibition in assay [2] of 82%. For `CC(C)(C)Cc1cc(NC(=O)Nc2cccc(Cl)c2Cl)on1`, in that order: 0.12 µM and 81%.

`CC(C)(C)c1cc(NC(=O)Nc2cccc(Cl)c2Cl)cs1` returned a concentration for half-maximal inhibition (IC50) in assay [1] of 0.16 µM. Further, the inhibition in assay [2] was 76%. In turn, `CC(=O)Nc1cccc(NC(=O)Nc2cc(C(C)(C)C)no2)c1` showed an inhibition in assay [2] of 11%.

In assay [2], `Cc1cc(NC(=O)Nc2cccc(Cl)c2Cl)on1` showed an inhibition of 4%. Turning to `CC(C)(C)c1cc(NC(=O)Nc2cccc(Cl)c2Cl)no1`, the IC50 in assay [1] amounted to 0.058 µM; in assay [3], 1.2 µM. This compound also registered an inhibition in assay [2] of 88%. In assay [2], `CC(C)(C)c1cc(NC(=O)Nc2ccc(F)cc2)on1` came in with an inhibition of 41%. The same measure, in the same setting: next, `CC(C)(C)c1cc(NC(=O)Nc2ccccc2C(F)(F)F)no1`: 36%. Compound `CC(C)(C)c1cc(NC(=O)Nc2ccc(C(F)(F)F)cc2)on1` returned a concentration for half-maximal inhibition (IC50) in assay [1] of 0.2 µM. The same compound registered an inhibition in assay [2] of 77%. Taken in the same sequence, the figures for `O=C(Nc1cc(C2CCC2)no1)Nc1cccc(Cl)c1Cl` were 0.37 µM and 57%. Consider `Cc1cccc(NC(=O)Nc2cc(C(C)(C)C)on2)c1C`, for which the inhibition in assay [2] was 54%. Still for that read-out and setting: for `CCC(C)(C)c1noc(NC(=O)Nc2cccc(Cl)c2Cl)c1C` the value was 18%. In turn, `CC(C)(C)c1cc(NC(=O)Nc2ccc(Cl)c(Cl)c2)on1` showed a concentration for half-maximal inhibition (IC50) in assay [1] of 0.22 µM. The inhibition in assay [2] turned out to be 62%. Taken in the same sequence, the figures for `CC(C)(C)c1cc(NC(=O)Nc2ccc(F)cc2)no1` were 0.19 µM and 74%. `CC(=O)Nc1ccc(NC(=O)Nc2cc(C(C)(C)C)no2)cc1` showed an inhibition in assay [2] of 20%. Take `Cc1c(C(C)(C)C)noc1NC(=O)Nc1cccc(Cl)c1Cl`: in assay [2], the inhibition was determined as 18%.

`Cc1cccc(NC(=O)Nc2cc(C(C)(C)C)no2)c1C`: the inhibition in assay [2] was 49%.

In the case of `Cc1c(C(C)C)noc1NC(=O)Nc1cccc(Cl)c1Cl`, it took 0.92 µM to reach half-maximal inhibition in assay [1] (IC50). Also, the inhibition in assay [2] is 34%.

As for `CC(=O)Nc1cccc(NC(=O)Nc2cc(C(C)(C)C)on2)c1`, in assay [2], the inhibition is 18%. Same read-out and setting: next, `CC(C)(C)c1cc(NC(=O)Nc2ccc(C(F)(F)F)cc2)no1`: 39%. As to `CCC(C)(C)c1cc(NC(=O)Nc2cccc(Cl)c2Cl)on1`, the 50% inhibitory concentration (IC50) in assay [1] was 0.12 µM. The compound further showed an inhibition in assay [2] of 83%. Turning to `Cc1cc(F)ccc1-c1cc(N(C(N)=O)c2c(Cl)cccc2Cl)ccc1CO`, 0.002 µM corresponded to half-maximal inhibition in assay [1] (IC50). This lies in the single-digit nanomolar range. Same read-out and setting: next, `CC(C)(C)c1cc(NC(=O)Nc2cc(Br)cc(Br)c2)no1`: 0.71 µM.
